Test results reported in ChEMBL document CHEMBL4028872, “Structure-Activity Relationship, Pharmacological Characterization, and Molecular Modeling of Noncompetitive Inhibitors of the Betaine/γ-Aminobutyric Acid Transporter 1 (BGT1)” (J Med Chem, 2017).
Activity calls are given as the source filed them. The calls are words filed in the database; no cut-off is given here.

Assays:
[1] = target: Sodium- and chloride-dependent GABA transporter 1 (Mus musculus, UniProt P31648); experiment: Inhibition of mouse GAT1 expressed in HEK293 cells assessed as reduction in [3H]GABA uptake after 3 mins by scintillation counting method; assay type: cell-based
In short: (§1)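 HEK293 lines stably expressing a single mouse GAT subtype, kept under blasticidin-S (5 µg/mL) selection. Cells were assayed about 24 h after plating with 30 nM [3H]GABA plus varying compound concentrations for 3 min at 37 °C in HBSS buffered with 20 mM HEPES (1 mM CaCl2, 1 mM MgCl2, pH 7.4). Cells were washed ice-cold and radioactivity counted. IC50 came from sigmoidal variable-slope fits.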

GABA transporter 2 = target: T1, GABA transporter 2 (Mus musculus, UniProt P31651); experiment: Inhibition of mouse BGT1 expressed in HEK293 cells assessed as reduction in [3H]GABA uptake after 3 mins by scintillation counting method; assay type: cell-based; details: read-out: IC50; in short: as §1
T1 sequence (P31651 whole entry): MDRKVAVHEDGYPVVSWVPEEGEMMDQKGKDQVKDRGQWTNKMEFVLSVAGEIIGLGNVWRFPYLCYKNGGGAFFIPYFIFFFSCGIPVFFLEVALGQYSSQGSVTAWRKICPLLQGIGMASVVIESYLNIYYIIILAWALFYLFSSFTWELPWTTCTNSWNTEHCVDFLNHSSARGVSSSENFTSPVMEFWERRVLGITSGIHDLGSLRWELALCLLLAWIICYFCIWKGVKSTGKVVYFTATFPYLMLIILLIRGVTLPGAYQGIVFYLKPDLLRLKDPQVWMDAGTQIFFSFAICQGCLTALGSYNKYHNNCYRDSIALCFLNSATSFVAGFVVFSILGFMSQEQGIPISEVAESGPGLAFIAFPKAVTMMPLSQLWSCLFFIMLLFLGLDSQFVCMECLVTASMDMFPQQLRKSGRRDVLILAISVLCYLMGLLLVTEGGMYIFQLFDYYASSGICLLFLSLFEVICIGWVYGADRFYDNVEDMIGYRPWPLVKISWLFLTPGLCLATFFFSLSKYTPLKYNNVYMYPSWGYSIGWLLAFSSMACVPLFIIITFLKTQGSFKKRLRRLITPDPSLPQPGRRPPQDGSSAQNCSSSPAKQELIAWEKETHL

GABA transporter 3 = target: T2, GABA transporter 3 (Mus musculus, UniProt P31649); experiment: Inhibition of mouse GAT2 expressed in HEK293 cells assessed as reduction in [3H]GABA uptake after 3 mins by scintillation counting method; assay type: cell-based
T2 sequence (P31649 whole entry): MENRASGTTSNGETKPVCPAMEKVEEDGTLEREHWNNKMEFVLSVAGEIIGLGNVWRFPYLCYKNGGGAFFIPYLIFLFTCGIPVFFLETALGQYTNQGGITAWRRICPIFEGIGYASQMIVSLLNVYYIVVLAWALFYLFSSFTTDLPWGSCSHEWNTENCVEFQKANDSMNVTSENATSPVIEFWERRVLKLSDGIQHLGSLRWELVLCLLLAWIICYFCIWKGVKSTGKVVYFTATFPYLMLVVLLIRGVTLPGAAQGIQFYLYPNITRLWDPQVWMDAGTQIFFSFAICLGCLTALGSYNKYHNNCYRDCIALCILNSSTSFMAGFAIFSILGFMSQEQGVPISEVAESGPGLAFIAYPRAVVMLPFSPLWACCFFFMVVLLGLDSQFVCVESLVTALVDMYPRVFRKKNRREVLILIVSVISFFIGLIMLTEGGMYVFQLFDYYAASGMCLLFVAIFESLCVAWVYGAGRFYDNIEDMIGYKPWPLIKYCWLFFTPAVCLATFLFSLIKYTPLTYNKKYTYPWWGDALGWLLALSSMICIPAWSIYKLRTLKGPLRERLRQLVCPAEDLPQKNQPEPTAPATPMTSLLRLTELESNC
In short: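 HEK293 cells stably expressing mouse GAT2 were kept under blasticidin-S (5 µg/mL) selection. Ice-cold washes preceded scintillation counting. IC50 came from a variable-slope sigmoidal fit.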

[2] = target: D(2) dopamine receptor (Homo sapiens) (UniProt P14416); experiment: Displacement of [3H]N-methylspiperone from human Dopamine receptor D2 receptor expressed in fibroblast cell membranes at 10 uM after 90 mins by scintillation counting method
Chain of D(2) dopamine receptor (Homo sapiens) (P14416 whole entry): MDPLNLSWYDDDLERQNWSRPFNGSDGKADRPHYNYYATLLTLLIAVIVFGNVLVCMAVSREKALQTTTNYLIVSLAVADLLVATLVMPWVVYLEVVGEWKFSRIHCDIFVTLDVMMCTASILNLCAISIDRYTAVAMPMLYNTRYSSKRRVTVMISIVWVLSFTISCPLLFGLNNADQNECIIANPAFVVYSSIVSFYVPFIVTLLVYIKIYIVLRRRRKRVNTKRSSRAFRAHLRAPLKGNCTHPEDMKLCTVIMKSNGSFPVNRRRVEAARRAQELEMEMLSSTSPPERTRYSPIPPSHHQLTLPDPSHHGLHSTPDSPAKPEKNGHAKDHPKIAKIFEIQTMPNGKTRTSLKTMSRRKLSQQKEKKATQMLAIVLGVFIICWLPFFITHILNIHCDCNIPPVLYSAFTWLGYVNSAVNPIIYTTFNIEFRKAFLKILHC

[3] = target: D(4) dopamine receptor (Homo sapiens) (UniProt P21917); experiment: Displacement of [3H]N-methylspiperone from human Dopamine receptor D4 receptor at 10 uM after 90 mins by scintillation counting method
Chain of D(4) dopamine receptor (Homo sapiens) (P21917 whole entry): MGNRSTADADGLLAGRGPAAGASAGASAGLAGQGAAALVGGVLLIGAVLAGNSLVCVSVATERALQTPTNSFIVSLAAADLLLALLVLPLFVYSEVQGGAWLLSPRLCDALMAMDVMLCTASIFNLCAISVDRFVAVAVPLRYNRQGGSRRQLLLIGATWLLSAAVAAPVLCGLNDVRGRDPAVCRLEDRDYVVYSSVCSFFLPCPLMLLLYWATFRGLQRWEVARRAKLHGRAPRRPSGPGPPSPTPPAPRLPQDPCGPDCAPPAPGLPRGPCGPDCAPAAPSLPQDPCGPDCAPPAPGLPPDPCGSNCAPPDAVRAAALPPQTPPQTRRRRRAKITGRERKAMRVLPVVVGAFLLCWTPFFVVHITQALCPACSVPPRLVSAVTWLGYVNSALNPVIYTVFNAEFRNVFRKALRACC

[4] = target: Sodium- and chloride-dependent betaine transporter (Homo sapiens, UniProt P48065, Q299L); experiment: Inhibition of human BGT1 Q299L mutant expressed in tsA201 cells assessed as reduction in [3H]GABA uptake after 3 mins by scintillation counting method; assay type: cell-based
Chain of Sodium- and chloride-dependent betaine transporter (P48065 whole entry Q299L): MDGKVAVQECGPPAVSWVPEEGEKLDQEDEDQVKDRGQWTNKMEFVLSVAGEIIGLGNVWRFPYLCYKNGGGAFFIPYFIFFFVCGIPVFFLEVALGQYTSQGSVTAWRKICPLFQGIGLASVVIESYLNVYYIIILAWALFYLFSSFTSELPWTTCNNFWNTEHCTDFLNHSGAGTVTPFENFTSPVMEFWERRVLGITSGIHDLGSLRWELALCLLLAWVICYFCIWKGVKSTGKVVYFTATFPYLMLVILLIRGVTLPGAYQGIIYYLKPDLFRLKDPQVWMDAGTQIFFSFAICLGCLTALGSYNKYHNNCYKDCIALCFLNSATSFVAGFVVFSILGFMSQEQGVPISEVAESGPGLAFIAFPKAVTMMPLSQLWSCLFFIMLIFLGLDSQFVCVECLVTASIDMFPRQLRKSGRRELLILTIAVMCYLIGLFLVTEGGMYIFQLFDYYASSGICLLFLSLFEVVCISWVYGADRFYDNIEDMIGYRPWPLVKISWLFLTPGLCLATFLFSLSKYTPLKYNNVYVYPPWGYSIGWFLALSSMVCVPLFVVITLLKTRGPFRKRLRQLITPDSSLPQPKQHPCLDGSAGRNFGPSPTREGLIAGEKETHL
In short: (§2)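 Site-directed mutant transporters transiently transfected (PolyFect) into tsA201 cells, plated and used about 24 h later. Cells were washed with HBSS containing 20 mM HEPES, 1 mM CaCl2 and 1 mM MgCl2, pH 7.4. IC50 was taken from variable-slope sigmoidal fits. Triplicates, at least three independent experiments.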

[5] = target: Sodium- and chloride-dependent GABA transporter 3 (Homo sapiens, UniProt P48066, S468Y); experiment: Inhibition of human GAT3 S468Y mutant expresses in tsA201 cells assessed as reduction in [3H]GABA uptake after 3 mins by scintillation counting method; assay type: cell-based
Chain of Sodium- and chloride-dependent GABA transporter 3 (P48066 whole entry S468Y): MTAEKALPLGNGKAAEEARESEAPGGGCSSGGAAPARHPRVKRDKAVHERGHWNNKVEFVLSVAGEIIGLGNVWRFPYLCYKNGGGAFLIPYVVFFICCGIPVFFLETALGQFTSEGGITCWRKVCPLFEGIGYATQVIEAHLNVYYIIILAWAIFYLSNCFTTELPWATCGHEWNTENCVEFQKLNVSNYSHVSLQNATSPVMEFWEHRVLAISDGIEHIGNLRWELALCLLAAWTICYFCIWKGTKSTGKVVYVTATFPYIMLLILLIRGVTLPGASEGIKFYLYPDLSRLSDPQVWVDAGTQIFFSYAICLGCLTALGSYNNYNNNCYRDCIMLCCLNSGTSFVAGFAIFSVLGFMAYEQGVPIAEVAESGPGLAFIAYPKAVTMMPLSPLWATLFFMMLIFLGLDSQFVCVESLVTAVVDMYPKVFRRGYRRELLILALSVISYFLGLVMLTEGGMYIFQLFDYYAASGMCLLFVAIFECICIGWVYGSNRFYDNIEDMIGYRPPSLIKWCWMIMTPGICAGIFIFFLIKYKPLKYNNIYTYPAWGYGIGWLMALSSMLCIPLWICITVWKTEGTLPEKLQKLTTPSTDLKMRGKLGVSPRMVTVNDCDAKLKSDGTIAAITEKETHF
In short: as §2, with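 “7.4. Uptake of 30 nM [3H]GABA was run with varied inhibitor concentrations for 3 min at 37 °C, then three ice-cold washes and scintillation counting.” for “7.4.”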

SMILES	IC50 [1]	IC50 (GABA transporter 2)	IC50 (GABA transporter 3)	inhibition [2]	inhibition [3]	IC50 [4]	IC50 [5]
O=C(NC1CCN(Cc2ccccc2)CC1)c1ccc(Cl)cc1Cl	> 200 µM	32 µM	> 200 µM	Active	Active	3 µM	> 300 µM
O=C(NC1CCN(Cc2ccccc2)CC1)c1ccc(Cl)nc1Cl	> 400 µM	37 µM	> 400 µM	inactive	inactive	8 µM	> 1000 µM
